LMPTP inh: LMPTP (human) inhibition | recombinant LMPTP-A, OMFP fluorogenic substrate, fluorescence intensity | inhibition, % at 20 µM | actives 0.22% (n = 360,000) | AID 651560;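 active = compounds that cut the enzyme signal by at least half of the control window in the single-dose screen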
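Assay system: LMPTP-A, protein tyrosine phosphatase of low molecular weight / Medium: pH 6.0 Bis-Tris buffer with DTT and Triton X-100 / Schedule: 50 min enzyme reaction at room temperature, protected from light / Measured by: endpoint fluorescence intensity from OMFP dephosphorylation / Read-out basis: % inhibition relative to no-enzyme and uninhibited control wells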
SUMO1 PPI mod: modulators of human SUMO1-mediated protein-protein interactions. P63165. SUMO1 binding to a labelled peptide, TR-FRET, 1 h. inhibition, % at 20 µM. actives 0.33% (n = 360,000). AID 602429; in the data active = inhibition above about 37%
STEP inh: inhibitors of human striatal-enriched phosphatase STEP; inhibition, % at 20 µM; actives 0.25% (n = 360,000); AID 588621; P54829; recombinant STEP, OMFP fluorogenic substrate, fluorescence;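 active = inhibition at 20 µM, scaled per plate between control wells, above about 37%, limit read from the data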
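Material: STEP (striatal-enriched tyrosine phosphatase) enzyme, cell-free; Compound dosing: 20 µM single dose in 1% DMSO; Technique: fluorescence read at 480 nm ex / 540 nm em; Times: reaction 20 min, ambient temperature; Medium: 50 mM Bis-Tris pH 6.0 with 2.5 mM DTT and 0.005% Tween 20; Also added: OMFP at 25 µM.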
DNMT1 block: DNMT1 (human) enzyme inhibition | DNMT1 molecular beacon, Hinp1I cleavage, fluorescence | inhibition (reported as % activation of signal), % at 10 µM | actives 0.83% (n = 360,000) | AID 588458; in the data active = inhibition above about 50%
UBC9 SUMO inh: SUMOylation inhibition; P63279; HTRF SUMOylation assay, SAE1/SAE2 + UBC9, in vitro; inhibition, % at 35 µM; actives 0.36% (n = 290,000); in the data active = inhibition above about 50%, passing the limit was not always enough
Scp-1 inhibitor: inhibitors of human Scp-1 phosphatase; Q9GZU7; Recombinant Scp1, phosphopeptide, malachite green phosphate absorbance; inhibition, % at 20 µM; actives 0.88% (n = 340,000);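 active = inhibition above about 50% at 20 µM, limit read from the data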
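assay system = SCP-1 phosphatase catalytic domain, residues 76-261 | buffer or medium = 50 mM Tris acetate pH 5.5, 0.005% Tween-20, 10 mM MgCl2 | incubation = enzyme reaction 45 min at room temperature, colour 5 min, stabilisation 30 min | signal = Phosphate-binding colour reagent, absorbance read at 630 nm | measure = % inhibition at 20 µM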
Scp1 confirm: Scp-1 (human) inhibition, single-dose confirmed | shares compounds with Scp-1 inhibitor | recombinant SCP-1 catalytic domain, phosphate release, malachite green absorbance | inhibition, % at 20 µM | actives 61% (n = 2,500) | AID 540281
Scp-1 MG ctr: colorimetric interference in Scp-1 counter-screen; 2,500 tested, under 10 active; shares compounds with Scp-1 inhibitor; apparent inhibition (interference), % at 20 µM; Colorimetric interference counterscreen, malachite green absorbance 630 nm;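 also: compounds added after enzyme reaction finished so only phosphate colour detection is probed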
Scp1 DSF: Scp-1 (human) binding by thermal shift; shares compounds with Scp-1 inhibitor; Recombinant SCP1, Sypro Orange thermal shift Tm; thermal shift relative to vanadate control, % at 40 µM; actives 25% (n = 1,500); AID 540329;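 active = substances whose mean melting-temperature shift, as a percentage of the reference inhibitor's shift, reaches about 5.3%, limit read from the data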
A number is an active result; ! = a repeat was not active. Sampled rows, rich in hits. Any-hit rate of the full collection: about 1.9%.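 The calls were made as follows, unless noted: active = inhibition of at least 30% at 20 µM; inactive = the rest.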

What do the screens show for `CC(C)c1ccc(OC(=O)c2cccc(S(=O)(=O)N3CCN(C)CC3)c2)cc1`?
LMPTP inh: inactive; SUMO1 PPI mod: inactive; STEP inh: inactive; DNMT1 block: inactive; UBC9 SUMO inh: inactive; Scp-1 inhibitor: 96; Scp1 confirm: 86; Scp-1 MG ctr: inactive; Scp1 DSF: inactive

What do the screens show for `N=C1/C(=C/c2ccc(-c3cccc(C(=O)O)c3)o2)C(=O)N=C2SC(CC(=O)N3CCOCC3)=NN12`?
LMPTP inh: inactive; SUMO1 PPI mod: inactive; STEP inh: inactive; DNMT1 block: 56.2; UBC9 SUMO inh: inactive; Scp-1 inhibitor: 79.0; Scp1 confirm: 58.0; Scp-1 MG ctr: inactive; Scp1 DSF: inactive

How did Cc1ccc(NC(=O)CSc2nnc(CNC(=O)c3ccco3)n2C)cc1 do in these assays?
LMPTP inh: inactive; SUMO1 PPI mod: inactive; STEP inh: inactive; DNMT1 block: inactive; Scp-1 inhibitor: inactive

Results for O=C(O)c1ccc(-n2ncc3c2/C(=C/c2cccc([N+](=O)[O-])c2)CC3)cc1 ?
LMPTP inh: inactive; SUMO1 PPI mod: inactive; STEP inh: inactive; DNMT1 block: inactive; UBC9 SUMO inh: inactive; Scp-1 inhibitor: inactive

Results for N[C@@H](C(=O)N[C@@H]1C(=O)N2C(C(=O)O)=C(Cl)CS[C@H]12)c1ccccc1 ?
LMPTP inh: inactive; SUMO1 PPI mod: inactive; STEP inh: inactive; DNMT1 block: inactive; UBC9 SUMO inh: inactive; Scp-1 inhibitor: 57; Scp1 confirm: 60; Scp-1 MG ctr: inactive; Scp1 DSF: 7.4

What do the screens show for `O=C(N/N=C/c1ccc(-c2cccc([N+](=O)[O-])c2)o1)c1ccc([N+](=O)[O-])cc1`?
LMPTP inh: inactive; SUMO1 PPI mod: inactive; STEP inh: inactive; DNMT1 block: inactive; UBC9 SUMO inh: inactive; Scp-1 inhibitor: 52.5; Scp1 confirm: inactive; Scp-1 MG ctr: inactive

Results for CCC1(C)NC(=O)N(CC(=O)Nc2sc3c(c2C(=O)OC)CCCCC3)C1=O (stereo not drawn) ?
LMPTP inh: inactive; SUMO1 PPI mod: inactive; STEP inh: inactive; DNMT1 block: inactive; UBC9 SUMO inh: inactive; Scp-1 inhibitor: inactive

Results for N#CCSc1ncnc2sc3c(c12)CCC3 ?
LMPTP inh: inactive; SUMO1 PPI mod: inactive; STEP inh: inactive; DNMT1 block: inactive; UBC9 SUMO inh: inactive; Scp-1 inhibitor: 68; Scp1 confirm: inactive; Scp-1 MG ctr: inactive

What do the screens show for `CC(C)c1cccc(C(C)C)c1NC(=O)CN(C)C1CCS(=O)(=O)C1` (stereo not drawn)?
LMPTP inh: inactive; SUMO1 PPI mod: inactive; STEP inh: inactive; DNMT1 block: inactive; Scp-1 inhibitor: inactive

What do the screens show for `CCOC(=O)c1sc(NC(=O)CSc2nncs2)c(C(=O)OCC)c1C`?
LMPTP inh: inactive; SUMO1 PPI mod: inactive; STEP inh: inactive; DNMT1 block: inactive; UBC9 SUMO inh: inactive; Scp-1 inhibitor: 52; Scp1 confirm: inactive; Scp-1 MG ctr: inactive

How did O=C1CC(C(=O)Nc2ccc(O)c(C(=O)O)c2)C(c2ccccc2)O1 (stereo not drawn) do in these assays?
LMPTP inh: inactive; SUMO1 PPI mod: inactive; STEP inh: inactive; DNMT1 block: inactive; UBC9 SUMO inh: inactive; Scp-1 inhibitor: 51; Scp1 confirm: 30; Scp-1 MG ctr: inactive; Scp1 DSF: inactive

What do the screens show for `O=C(Nc1ccc(N2CCOCC2)cc1)c1ccc2nc(-c3ccco3)c(-c3ccco3)nc2c1`?
LMPTP inh: inactive; SUMO1 PPI mod: inactive; STEP inh: inactive; DNMT1 block: inactive; UBC9 SUMO inh: inactive; Scp-1 inhibitor: inactive

What do the screens show for `COc1ccccc1C1CC(c2cccc(NS(C)(=O)=O)c2)=NN1S(=O)(=O)c1ccccc1` (stereo not drawn)?
LMPTP inh: inactive; SUMO1 PPI mod: inactive; STEP inh: inactive; DNMT1 block: inactive; UBC9 SUMO inh: inactive; Scp-1 inhibitor: inactive

What do the screens show for `C[N+](C)(C)CCCN(Cc1ccc2c(c1)OCO2)C(=O)NC1CCCCC1`?
LMPTP inh: inactive; SUMO1 PPI mod: inactive; STEP inh: inactive; DNMT1 block: inactive; UBC9 SUMO inh: inactive; Scp-1 inhibitor: 90.9; Scp1 confirm: 78.9; Scp-1 MG ctr: inactive; Scp1 DSF: inactive

How did CCOC(=O)c1c(C)[nH]c(C(=O)COC(=O)C(C)N2C(=O)C3CCCCC3C2=O)c1C (stereo not drawn) do in these assays?
LMPTP inh: inactive; SUMO1 PPI mod: inactive; STEP inh: inactive; DNMT1 block: inactive; UBC9 SUMO inh: inactive; Scp-1 inhibitor: inactive

How did CCN(CC)c1ccc(/C=N/NC(=O)Nc2ccccc2)cc1 do in these assays?
LMPTP inh: inactive; SUMO1 PPI mod: inactive; STEP inh: inactive; DNMT1 block: inactive; UBC9 SUMO inh: inactive; Scp-1 inhibitor: inactive

What do the screens show for `Cc1ccc(OCC(=O)N/N=C\c2ccc(O)c([N+](=O)[O-])c2)c([N+](=O)[O-])c1`?
LMPTP inh: inactive; SUMO1 PPI mod: inactive; STEP inh: inactive; DNMT1 block: inactive; UBC9 SUMO inh: inactive; Scp-1 inhibitor: 67; Scp1 confirm: 42; Scp-1 MG ctr: inactive; Scp1 DSF: 9.8

How did Cc1ccc(NC(=O)CN2CC(C)SC2=NC2CCCCC2)cc1 (stereo not drawn) do in these assays?
LMPTP inh: inactive; SUMO1 PPI mod: inactive; STEP inh: inactive; DNMT1 block: inactive; UBC9 SUMO inh: inactive; Scp-1 inhibitor: 79!; Scp1 confirm: inactive; Scp-1 MG ctr: inactive

Results for O=C(N/N=C/c1ccccn1)c1ccc(N/N=C/c2ccccn2)cc1 ?
LMPTP inh: inactive; SUMO1 PPI mod: inactive; STEP inh: inactive; DNMT1 block: inactive; UBC9 SUMO inh: inactive; Scp-1 inhibitor: inactive

Results for CN(C)/C=N/c1nc2nccc(-c3cccs3)n2n1 ?
LMPTP inh: inactive; SUMO1 PPI mod: inactive; STEP inh: inactive; DNMT1 block: inactive; UBC9 SUMO inh: inconclusive; Scp-1 inhibitor: inactive

Results for O=S(=O)(c1cccc2cnccc12)N1CCNCC1 ?
LMPTP inh: inactive; SUMO1 PPI mod: inactive; STEP inh: inactive; DNMT1 block: inactive; Scp-1 inhibitor: 60; Scp1 confirm: inactive; Scp-1 MG ctr: inactive

How did COC(=O)[C@H](CC(C)C)NC(=O)NCCC1=CCCCC1 do in these assays?
LMPTP inh: inactive; SUMO1 PPI mod: inactive; STEP inh: inactive; DNMT1 block: inactive; UBC9 SUMO inh: inactive; Scp-1 inhibitor: 85; Scp1 confirm: inactive; Scp-1 MG ctr: inactive

Source: PubChem BioAssay (Sanford-Burnham Center for Chemical Genomics)
